# Measured values from ChEMBL document CHEMBL4325839, “Design, synthesis and biological evaluations of quaternization harman analogues as potential antibacterial agents” (Eur J Med Chem, 2018).
# Assays:
# Assay type in all cases: functional
# Staphylococcus aureus [1] = assay: Antibacterial activity against Staphylococcus aureus CGMCC 1.8721 after 12 to 14 hrs by double dilution method
# Staphylococcus aureus [2] = assay: Antibacterial activity against methicillin-resistant Staphylococcus aureus ATCC 43300 after 12 to 14 hrs by double dilution method
# Outline: (§1)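 Broth double-dilution MIC per NCCLS. Bacteria at 1×10^6 CFU/mL in Luria-Bertani medium. Compounds dissolved in DMSO as stock, then diluted in medium to 200, 100, 50, 25, 12.5, 6.25 and 3.125 nmol/mL (DMSO <0.5%); some also tested at 256–1 µg/mL. Incubated at 37 °C for 12–14 h. MIC read as lowest concentration giving visible growth inhibition.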
# Bacillus cereus = assay: Antibacterial activity against Bacillus cereus CGMCC 1.1846 after 12 to 14 hrs by double dilution method
# Escherichia coli = assay: Antibacterial activity against Escherichia coli CGMCC 1.1636 after 12 to 14 hrs by double dilution method
# Bacillus subtilis = assay: Antibacterial activity against Bacillus subtilis 769 after 12 to 14 hrs by double dilution method
# Ralstonia solanacearum = assay: Antibacterial activity against Ralstonia solanacearum CGMCC 1.12711 measured after 12 to 14 hrs by double dilution method; outline: as §1
smiles,measurement,setting,value
COc1ccc2[nH]c3c(-c4ccc5c(c4)OCO5)[n+](Cc4ccccc4)ccc3c2c1,MIC,Staphylococcus aureus [1],100 µM
same,MIC,Staphylococcus aureus [2],50 µM
same,MIC,Bacillus cereus,200 µM
same,MIC,Escherichia coli,> 200 µM
same,MIC,Bacillus subtilis,50 µM
same,MIC,Ralstonia solanacearum,50 µM
Cc1ccc(C[n+]2ccc3c([nH]c4ccccc43)c2-c2ccco2)cc1,MIC,Staphylococcus aureus [1],50 µM
same,MIC,Staphylococcus aureus [2],50 µM
same,MIC,Bacillus cereus,100 µM
same,MIC,Escherichia coli,100 µM
same,MIC,Bacillus subtilis,25 µM
same,MIC,Ralstonia solanacearum,25 µM
COc1ccc2[nH]c3c(-c4ccccn4)[n+](Cc4ccc(C)cc4)ccc3c2c1,MIC,Staphylococcus aureus [1],100 µM
same,MIC,Staphylococcus aureus [2],100 µM
same,MIC,Bacillus cereus,200 µM
same,MIC,Escherichia coli,> 200 µM
same,MIC,Bacillus subtilis,100 µM
same,MIC,Ralstonia solanacearum,100 µM
FC(F)(F)c1ccc(C[n+]2ccc3c([nH]c4ccccc43)c2-c2ccccn2)cc1,MIC,Staphylococcus aureus [1],25 µM
same,MIC,Staphylococcus aureus [2],50 µM
same,MIC,Bacillus cereus,100 µM
same,MIC,Escherichia coli,> 200 µM
same,MIC,Bacillus subtilis,50 µM
same,MIC,Ralstonia solanacearum,50 µM
COC(=O)c1ccc(-c2c3[nH]c4ccc(OC)cc4c3cc[n+]2Cc2ccccc2Br)cc1,MIC,Staphylococcus aureus [1],75 µM
same,MIC,Staphylococcus aureus [2],75 µM
same,MIC,Bacillus cereus,100 µM
same,MIC,Bacillus subtilis,50 µM
same,MIC,Ralstonia solanacearum,50 µM
C[C@@H]1O[C@@H]1P(=O)(O)O [PHOSPHOMYCIN DISODIUM],MIC,Staphylococcus aureus [1],100 µM
same,MIC,Staphylococcus aureus [2],50 µM
same,MIC,Bacillus cereus,25 µM
same,MIC,Escherichia coli,6.25 µM
same,MIC,Bacillus subtilis,12.5 µM
same,MIC,Ralstonia solanacearum,50 µM
COC(=O)c1ccc(-c2c3[nH]c4ccccc4c3cc[n+]2Cc2ccc(C(F)(F)F)cc2)cc1,MIC,Staphylococcus aureus [1],50 µM
same,MIC,Staphylococcus aureus [2],50 µM
same,MIC,Bacillus cereus,100 µM
same,MIC,Escherichia coli,200 µM
same,MIC,Bacillus subtilis,50 µM
same,MIC,Ralstonia solanacearum,50 µM
COC(=O)c1ccc(-c2c3[nH]c4ccc(OC)cc4c3cc[n+]2Cc2ccc(Cl)cc2)cc1,MIC,Staphylococcus aureus [1],50 µM
same,MIC,Staphylococcus aureus [2],100 µM
same,MIC,Bacillus cereus,50 µM
same,MIC,Bacillus subtilis,50 µM
same,MIC,Ralstonia solanacearum,37.5 µM
COC(=O)c1ccc(-c2c3[nH]c4ccc(OC)cc4c3cc[n+]2Cc2ccccc2F)cc1,MIC,Staphylococcus aureus [1],200 µM
same,MIC,Staphylococcus aureus [2],200 µM
same,MIC,Bacillus cereus,200 µM
same,MIC,Bacillus subtilis,100 µM
same,MIC,Ralstonia solanacearum,150 µM
c1ccc(C[n+]2ccc3c([nH]c4ccccc43)c2-c2ccc3c(c2)OCO3)cc1,MIC,Staphylococcus aureus [1],100 µM
same,MIC,Staphylococcus aureus [2],100 µM
same,MIC,Bacillus cereus,100 µM
same,MIC,Escherichia coli,> 200 µM
same,MIC,Bacillus subtilis,50 µM
same,MIC,Ralstonia solanacearum,100 µM
COc1ccc2[nH]c3c(-c4ccccn4)nccc3c2c1,MIC,Staphylococcus aureus [1],> 200 µM
same,MIC,Staphylococcus aureus [2],> 200 µM
same,MIC,Bacillus cereus,> 200 µM
same,MIC,Escherichia coli,> 200 µM
same,MIC,Bacillus subtilis,> 200 µM
same,MIC,Ralstonia solanacearum,> 200 µM
COC(=O)c1ccc(-c2c3[nH]c4ccc(OC)cc4c3cc[n+]2Cc2ccc(C)cc2)cc1,MIC,Staphylococcus aureus [1],50 µM
same,MIC,Staphylococcus aureus [2],100 µM
same,MIC,Bacillus cereus,50 µM
same,MIC,Escherichia coli,> 200 µM
same,MIC,Bacillus subtilis,50 µM
same,MIC,Ralstonia solanacearum,50 µM
COC(=O)c1ccc(-c2c3[nH]c4ccccc4c3cc[n+]2Cc2ccc(C)cc2)cc1,MIC,Staphylococcus aureus [1],50 µM
same,MIC,Staphylococcus aureus [2],50 µM
same,MIC,Bacillus cereus,100 µM
same,MIC,Escherichia coli,200 µM
same,MIC,Bacillus subtilis,50 µM
same,MIC,Ralstonia solanacearum,50 µM
COC(=O)c1ccc(-c2c3[nH]c4ccc(OC)cc4c3cc[n+]2Cc2ccc(F)cc2)cc1,MIC,Staphylococcus aureus [1],100 µM
same,MIC,Staphylococcus aureus [2],200 µM
same,MIC,Bacillus cereus,200 µM
same,MIC,Bacillus subtilis,75 µM
same,MIC,Ralstonia solanacearum,150 µM
COC(=O)c1ccc(-c2c3[nH]c4ccc(OC)cc4c3cc[n+]2Cc2ccc(F)cc2F)cc1,MIC,Staphylococcus aureus [1],100 µM
same,MIC,Staphylococcus aureus [2],> 200 µM
same,MIC,Bacillus cereus,200 µM
same,MIC,Bacillus subtilis,100 µM
same,MIC,Ralstonia solanacearum,100 µM
COC(=O)c1ccc(-c2c3[nH]c4ccc(OC)cc4c3cc[n+]2Cc2cccc(Br)c2)cc1,MIC,Staphylococcus aureus [1],50 µM
same,MIC,Staphylococcus aureus [2],50 µM
same,MIC,Bacillus cereus,75 µM
same,MIC,Bacillus subtilis,25 µM
same,MIC,Ralstonia solanacearum,25 µM
COC(=O)c1ccc(-c2c3[nH]c4ccc(OC)cc4c3cc[n+]2Cc2ccc([N+](=O)[O-])cc2)cc1,MIC,Staphylococcus aureus [1],100 µM
same,MIC,Staphylococcus aureus [2],200 µM
same,MIC,Bacillus cereus,200 µM
same,MIC,Bacillus subtilis,200 µM
same,MIC,Ralstonia solanacearum,100 µM
COC(=O)c1ccc(-c2c3[nH]c4ccc(OC)cc4c3cc[n+]2Cc2cccc(F)c2)cc1,MIC,Staphylococcus aureus [1],200 µM
same,MIC,Staphylococcus aureus [2],200 µM
same,MIC,Bacillus cereus,200 µM
same,MIC,Bacillus subtilis,75 µM
same,MIC,Ralstonia solanacearum,150 µM
